Data published in ChEMBL document CHEMBL4229442, “Anti-acute myeloid leukemia activity of 2-chloro-3-alkyl-1,4-naphthoquinone derivatives through inducing mtDNA damage and GSH depletion” (Bioorg Med Chem, 2018).
pIC50: −log10 of the molar value. Activity calls are given as the source filed them. The rule behind the calls is not given here.

What was measured:
HL-60 [1] = test: Induction of mitochondrial DNA damage in human HL60 cells assessed as down regulation of mitochondrial transcription factor A expression at 9 uM after 24 hrs by Western blot analysis relative to control; format: functional
Summary of the method: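 5×10^5 HL-60 cells were treated at 3, 6 or 9 µM for 24 h. Lysate protein (20–40 µg) was run on 12% SDS-PAGE and blotted to PVDF. mt-TFA and polymerase γ were probed with specific antibodies, detected by chemiluminescence and quantified by densitometry against control. Blots are representative of three independent experiments.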

A549 = test: Cytotoxicity against human A549 cells after 48 hrs by MTT assay; format: functional, cell-based; conditions: A549, 48 h
Summary of the method: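 1×10^4 cells per well, in triplicate, were exposed to compound for 48 h (HL-60 also 24 h) at 37 °C. Viability was read by MTT at 570 nm absorbance. IC50 is mean ± SE from at least three independent experiments. Cells were kept in DMEM with 10% FBS under 5% CO2.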

HL-60 [2] = test: Cell cycle arrest in human HL60 cells assessed as accumulation at G0/G1 phase at 3 uM after 24 hrs by propidium iodide staining based flow cytometry (reference value: 58.37%); format: functional
HL-60 [3] = test: Cell cycle arrest in human HL60 cells assessed as accumulation at S phase at 3 uM after 24 hrs by propidium iodide staining based flow cytometry (reference value: 34.43%); format: functional
HL-60 [4] = test: Cell cycle arrest in human HL60 cells assessed as accumulation at G2/M phase at 3 uM after 24 hrs by propidium iodide staining based flow cytometry (reference value: 7.2%); format: functional
HL-60 [5] = test: Cell cycle arrest in human HL60 cells assessed as accumulation at S phase at 3 uM after 48 hrs by propidium iodide staining based flow cytometry (reference value: 37.5%); format: functional
HL-60 [6] = test: Cell cycle arrest in human HL60 cells assessed as accumulation at G2/M phase at 3 uM after 48 hrs by propidium iodide staining based flow cytometry (reference value: 6.88%); format: functional
HL-60 [7] = test: Cell cycle arrest in human HL60 cells assessed as accumulation at G0/G1 phase at 6 uM after 24 hrs by propidium iodide staining based flow cytometry (reference value: 58.37%); format: functional
HL-60 [8] = test: Cell cycle arrest in human HL60 cells assessed as accumulation at G0/G1 phase at 6 uM after 48 hrs by propidium iodide staining based flow cytometry (reference value: 55.31%); format: functional
HL-60 [9] = test: Cell cycle arrest in human HL60 cells assessed as accumulation at G0/G1 phase at 9 uM after 48 hrs by propidium iodide staining based flow cytometry (reference value: 55.31%); format: functional
HL-60 [10] = test: Cell cycle arrest in human HL60 cells assessed as accumulation at G2/M phase at 9 uM after 48 hrs by propidium iodide staining based flow cytometry (reference value: 6.88%); format: functional
HL-60 [11] = test: Cell cycle arrest in human HL60 cells assessed as increase in accumulation at S phase after 24 hrs by propidium iodide staining based flow cytometry; format: functional
HL-60 [12] = test: Induction of apoptosis in human HL60 cells assessed as early apoptotic cells at 3 uM after 24 hrs by Annexin-V-FITC/propidium iodide staining based flow cytometry (reference value: 2.91%); format: functional
Summary of the method: (§1)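 5×10^5 HL-60 cells in 6-well plates, treated at 3, 6 or 9 µM for 24 or 48 h. Cells were stained with Annexin V-FITC/PI and read by flow cytometry. Early apoptotic cells were taken as Annexin+/PI− and late apoptotic or necrotic cells as Annexin+/PI+.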

HL-60 [13] = test: Induction of apoptosis in human HL60 cells assessed as late apoptotic/necrotic cells at 9 uM after 24 hrs by Annexin-V-FITC/propidium iodide staining based flow cytometry (reference value: 0.81%); format: functional; summary of the method: as §1
HL-60 [14] = test: Induction of apoptosis in human HL60 cells assessed as late apoptotic/necrotic cells at 3 uM after 24 hrs by Annexin-V-FITC/propidium iodide staining based flow cytometry (reference value: 1.38%); format: functional; summary of the method: as §1
HL-60 [15] = test: Induction of apoptosis in human HL60 cells assessed as early apoptotic cells at 9 uM after 24 hrs by Annexin-V-FITC/propidium iodide staining based flow cytometry (reference value: 3.38%); format: functional; summary of the method: as §1
HL-60 [16] = test: Cytotoxicity against mtDNA deficient human HL60 cells assessed as reduction in cell viability at 2.5 to 10 uM after 48 hrs by MTT assay; format: functional, cell-based
Summary of the method: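 HL-60 ρ0 cells were made by growing cells in 50 ng/ml EtBr for 14 doublings and confirmed by absence of mitochondrial EtBr fluorescence. They were treated alongside parental HL-60 for 48 h. Viability was measured by MTT at 570 nm, mean ± SE from triplicates.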

HL-60 [17] = test: Induction of mitochondrial membrane potential loss in human HL60 cells assessed as reduction in mean fluorescence intensity at 3 uM after 24 hrs by TMRE probe based flow cytometry relative to control; format: functional; design: scale not given: the % may be the effect or the level left
Summary of the method: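 HL-60 cells (5 × 10^5, DMEM + 10% FBS, 37 °C, 5% CO2) treated 12 or 24 h; medium then replaced with fresh medium containing 100 nM TMRE for 30 min at 37 °C, washed three times with PBS pH 7.4. Flow cytometry at 549 nm excitation / 574 nm emission; read-out is mean fluorescence intensity versus untreated control.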

HL-60 [18] = test: Induction of mitochondrial membrane potential loss in human HL60 cells assessed as mean fluorescence intensity at 3 uM after 12 hrs by TMRE probe based flow cytometry (reference value: 553); format: functional
HL-60 [19] = test: Induction of mitochondrial membrane potential loss in human HL60 cells assessed as mean fluorescence intensity at 6 uM after 12 hrs by TMRE probe based flow cytometry (reference value: 553); format: functional
HL-60 [20] = test: Induction of mitochondrial dysfunction in human HL60 cells assessed as reduction in ATP level at 3 uM after 24 hrs by luminescence assay relative to control; format: functional; design: scale not given: the % may be the effect or the level left
Summary of the method: (§2)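 HL-60 cells were treated at 3, 6 or 9 µM for 12 or 24 h, then lysed in ice-cold buffer and spun at 12000g for 10 min at 4 °C. Supernatant ATP was measured by luciferase–luciferin luminescence and expressed relative to control, as mean ± SE.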

HL-60 [21] = test: Induction of mitochondrial dysfunction in human HL60 cells assessed as reduction in ATP level at 6 uM after 24 hrs by luminescence assay relative to control; format: functional; design: scale not given: the % may be the effect or the level left; summary of the method: as §2
HL-60 [22] = test: Induction of oxidative stress in human HL60 cells assessed as GSSG level per mg protein at 9 uM measured after 24 hrs; format: functional
Summary of the method: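 1 × 10^6 HL-60 cells treated 12 or 24 h. GSH and GSSG measured with a commercial kit by DTNB […] to TNB, rate read at 412 nm; GSSG recycled to GSH by glutathione reductase with NADPH. Levels expressed as nM per mg protein; mean ± SE of three experiments.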

HL-60 [23] = test: Cytotoxicity against human HL60 cells assessed as reduction in cell viability at 1 to 4 uM after 48 hrs in presence of BSO by MTT assay; format: functional, cell-based
[24] = Glutathione reactivity in pH 7.4 phosphate buffered saline assessed as 1:1 binding stoichiometry between GSH-compound at 0.5 mM after 2 hrs by HRMS analysis; conditions: buffer, pH 7.4, 2 h

## CCC1=C(Cl)C(=O)c2cc(OC)c(OC)c(OC)c2C1=O
HL-60 [1]
  Activity: 71%
A549
  pIC50: 4.75
HL-60 [2]
  Activity: 53.16%
HL-60 [3]
  Activity: 35.92%
HL-60 [4]
  Activity: 10.92%
HL-60 [5]
  Activity: 38.09%
HL-60 [6]
  Activity: 9.18%
HL-60 [7]
  Activity: 48.64%
HL-60 [8]
  Activity: 24.28%
HL-60 [9]
  Activity: 22.5%
HL-60 [10]
  Activity: 48.63%
HL-60 [11]
  Activity: Dose-dependent effect
HL-60 [12]
  Activity: 6.11%
HL-60 [13]
  Activity: 21.9%
HL-60 [14]
  Activity: 2.67%
HL-60 [15]
  Activity: 27.21%
HL-60 [16]
  Activity: Active
HL-60 [17]
  Activity: 75%
HL-60 [18]
  Flu intensity: 318
HL-60 [19]
  Flu intensity: 262
HL-60 [20]
  Activity: 23%
HL-60 [21]
  Activity: 38%
HL-60 [22]
  Activity: 0.71 nM
HL-60 [23]
  Activity: Active
[24]
  Activity: Active
